Hits are enriched below; roughly 1.1% of the tested compounds scored in any of these assays.
Redox H2O2 prof: compounds producing H2O2 with reducing agent – biochemical, NIH compound library profiling, artefact control for MLSCN library redox annotation, primary screen | DTT-dependent redox cycling H2O2, phenol red/HRP absorbance; 100% = 100 µM peroxide control, 0% = buffer | activation, % at 10 µM | 200,000 tested, 0.03% active;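 active means activation of at least 50% relative to the plate's high and low controls in the primary single-dose screen; inactive means activation below 50%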;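 further: compound incubated with DTT at 0.8 mM final as the reducing agent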
PMI activator: increases human mannose-6-phosphate isomerase activity. 190,000 tested, 0.005% active. purified human PMI, coupled resazurin fluorescence, 20 min; hits give high values; 1 = vehicle control, 0 substrate-free wells. activation factor at 20 µM. AID 1214;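 active means activation factor of 2 or more at 20 µM, relative to plate controls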
Target sequence (P34949 whole entry, looked up): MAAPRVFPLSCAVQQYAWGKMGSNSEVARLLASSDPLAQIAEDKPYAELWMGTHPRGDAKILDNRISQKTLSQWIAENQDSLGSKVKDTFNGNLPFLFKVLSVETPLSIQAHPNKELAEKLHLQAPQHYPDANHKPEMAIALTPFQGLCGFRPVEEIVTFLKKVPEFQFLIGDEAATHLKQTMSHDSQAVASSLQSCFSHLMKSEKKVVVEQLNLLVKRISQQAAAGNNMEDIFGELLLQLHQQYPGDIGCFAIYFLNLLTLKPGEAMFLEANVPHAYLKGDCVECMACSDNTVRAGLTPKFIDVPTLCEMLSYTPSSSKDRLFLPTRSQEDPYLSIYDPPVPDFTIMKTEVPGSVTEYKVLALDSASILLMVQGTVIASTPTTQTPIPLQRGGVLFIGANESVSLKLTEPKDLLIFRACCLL
G6PDH counter: inhibits Leuconostoc G6PDH, flagging false hits in G6PDH-based assays; Purified L. mesenteroides G6PDH, diaphorase/resazurin coupled fluorescence, 45 min; inhibition, % at 5 µM; 200,000 tested, 0.12% active; AID 1020; in the data active means inhibition above about 50%
Diaph act CS: activates diaphorase or chemically reduces, flagging diaphorase assay artifacts | AID 1229 | Diaphorase/resazurin coupled assay, resorufin fluorescence, 16 min; hits give high values; 1 = vehicle wells, 0 = NADH-free wells | activation factor at 20 µM | 190,000 tested, 0.005% active;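 active means diaphorase activity raised at least twofold by the compound at 20 µM; inactive means activation factor below 2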
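Test system: Clostridium kluyveri diaphorase, purified enzyme; input: enzyme 0.07 U/mL final; buffer or medium: 50 mM HEPES pH 7.4 with 4.542 mM MgCl2, 0.005% Tween 20; also added: 0.114 mM NADH and 0.1 mM resazurin, final amounts; schedule: 16 min enzyme reaction, ambient temperature; technique: fluorescence of resorufin, 544 nm excitation, 590 nm emission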
Diaphorase inh: counter-screen for diaphorase-based assays: diaphorase inhibitors and chemical oxidizers | diaphorase resazurin-to-resorufin fluorescence, NADH, 16 min; bacterial (C. kluyveri) enzyme, not human | inhibition, % at 20 µM | 190,000 tested, 0.69% active;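 active means primary screen inhibition at 20 µM above a set limit, cut at about 50% in these data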;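 further: plate controls were DMSO with full reaction for no effect and wells lacking NADH for full effect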
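System: Diaphorase enzyme from Clostridium kluyveri | Amount: Enzyme working solution with 0.14 U/mL diaphorase | Benchmarks: No-NADH positive control and DMSO neutral control | Signal: Fluorescence of resorufin formed from resazurin, Ex 544/Em 590 nm | Schedule: 16-min room-temperature incubation before reading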
PMI act hi M6P: PMI (human) activation, high substrate; P34949; 190,000 tested, 0.34% active; coupled PMI enzyme assay, resazurin fluorescence, 20 min; hits give high values; 1 = untreated enzyme, 0 = substrate-free blank; activation factor at 20 µM;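 active means activation factor of 2 or more at 20 µM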
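Test system – human PMI in coupled enzyme assay · Timing – 20 min incubation at room temperature · Detection – Diaphorase-driven resazurin-to-resorufin fluorescence, excitation 544, emission 590 nm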
Active calls of the source: *; / = not tested or not shown.

SMILES	Redox H2O2 prof	PMI activator	G6PDH counter	Diaph act CS	Diaphorase inh	PMI act hi M6P
Cc1coc(=N)n1CC(=O)c1ccc(Cl)cc1	-0.7	1.1	-1.2	1.1	-7.8	1.1
CS/C(=N\S(=O)(=O)c1ccccc1)c1ccccc1	0.8	1.7	2.2	1	-2.1	2*
O=C1NN(c2ccc(Cl)cc2)C(=O)/C1=C\c1ccc(-c2cccc(C(=O)O)c2)o1	0.1	1.2	5.7	0.5	52.9*	1.1
COc1cc(/C=C2\C(=O)NN(c3ccccc3)C2=O)cc([N+](=O)[O-])c1O	0.2	1.2	0.6	0.7	29.9	1.1
O=C(c1ccco1)N1CCN(C(=O)c2cc(-c3ccncc3)nc3ccc(Br)cc23)CC1	0.4	/	/	/	/	/
COC1=C(c2ccccc2)C(=O)c2ccccc2C1=O	-0.1	2*	46.0	0.9	7.8	1.6
Cc1ccc([N+](=O)[O-])c(OCCN2CCC(Cc3ccccc3)CC2)c1	-0.1	0.9	1.1	0.9	14.8	0.9
Cc1[nH]c(=O)c(C#N)c2c1CCCC2	0.8	0.9	2.1	0.9	7.1	0.9
O=c1[nH]c(Nc2ccccc2)cc2ccccc12	-1.0	0.9	55.3*	0.9	10.2	0.5
C/C(=N\Nc1ccc(Cl)cc1)c1ccccn1	-0.4	1.7	-3.1	0.8	18.9	2.1*
CC(C)=CCc1c(O)ccc2c1OC(c1ccc(O)c(O)c1)CC2=O (stereo unspecified)	-1.4	0.6	28.3	0.4	62.1*	0.8
Cc1cc(=O)[nH]c(Nc2cccc(C(F)(F)F)c2)n1	-0.2	1.1	5.3	1.1	-6.3	1.1
O=C(CN1C(=O)C2C3C=CC(C3)C2C1=O)NCCN1CCCc2ccccc21 (stereo unspecified)	-0.7	1.7	-2.7	1	-3.1	2.1*
O=C(NCc1ccncc1)Nc1ccccc1F	-0.3	1	4.5	0.9	5.2	1
CCCCCCCCCCCCCCCC[n+]1cccc(C(=O)N(CC)CC)c1	-0.2	1	-6.1	2*	-95.4	1.1
CCCC(=O)NC(c1ccco1)c1cc([N+](=O)[O-])c2cccnc2c1O (stereo unspecified)	-1.1	1.2	55.8*	0.6	37.6	0.9
CCNc1ccc2noc3c2c1C(=O)c1ccccc1-3	0.5	0.7	0.4	0.6	35.8	0.5
N#Cc1c(-c2ccco2)c2c([nH]c1=S)CCCC2	/	1.3	-31.1	0.8	20.5	1.8
CC(C)NC(=S)N/N=C/c1ccc2c(c1)OCCO2	-0.1	0.9	7.8	0.9	6.7	1.1
O=c1cc(O)c2sc(Nc3ccc(F)cc3)nc2[nH]1	0.3	0.3	12.8	0.2	77.5*	0.4
Cc1ccc(Nc2nc(N)c(C#N)c(CC#N)c2C#N)cc1	-0.5	1	4.4	1	1.6	0.7
CCCCCCCCCCCCCCCCn1cc[n+](CC(C)=O)c1	-0.4	1.1	3.8	3*	-201.3	1.1
O=C(c1ccc2nc(-c3ccco3)c(-c3ccco3)nc2c1)N1CCN(c2ccccc2)CC1	-0.4	0.9	-28.1	0.4	55.6*	1.2
CCC(=O)NC(c1ccc(C)cc1)c1cc([N+](=O)[O-])c2cccnc2c1O (stereo unspecified)	-0.5	0.9	36.9	0.7	29.2	0.5
O=S(=O)(c1ccc2nc(-c3ccco3)c(-c3ccco3)nc2c1)N1CCOCC1	1.8	1.2	38.0	0.3	67.4*	0.9
SMILES	Redox H2O2 prof	PMI activator	G6PDH counter	Diaph act CS	Diaphorase inh	PMI act hi M6P
CSc1nc(S(=O)(=O)c2ccc(C)cc2)c(Cl)s1	-1.5	0.9	6.5	0.8	17.5	0.9
O=C(/C=C/c1ccccc1)N1CCN(c2c(Cl)cccc2[N+](=O)[O-])CC1	-0.5	0.8	-0.9	0.8	21.3	0.8
CCOc1ccc(NC(=S)Nc2ccc(OCC)cc2)cc1	-0.2	0.9	5.0	0.9	14.9	0.9
CCCCN(CCCC)C(=S)NC(=O)c1ccccc1Cl	0.1	0.9	0.3	0.8	18.8	0.9
O=C(O)CCC(=O)Nc1ccccc1C(=O)N1CCN(c2ccc(Cl)cc2)CC1	0.6	1	15.9	1	4.4	1.1
Cc1cccc(NC(=O)N2CCC(n3nnc4cc(C)ccc43)CC2)c1	-0.3	0.9	19.1	0.2	78.6*	0.9
Cc1cc(C(C)(C)C)c(O)c(C(C)(C)C)c1	0.2	1	16.6	0.9	8.4	1
O=C(Nc1nccs1)c1ccc(Br)o1	2.6	1.1	4.2	0.9	14.1	1.1
CCC(C)n1c(C)nc2c(c1=O)c1nc3ccccc3nc1n2CCC1=CCCCC1 (stereo unspecified)	-2.7	1	-0.8	0.4	64.1*	1
Cc1ccc(N2C(=O)c3cccc4cccc(c34)C2=O)cc1	-0.3	1	5.5	1.2	-15.3	1
Cc1cc(C)n(C(=O)Cn2nc([N+](=O)[O-])c(Br)c2C)n1	-0.1	1.1	2.6	0.9	7.0	1.2
Cc1cc(C(=O)c2ccc(C(C)(C)C)cc2)c(NC(=O)CCl)s1	-0.3	0.9	-16.6	0.8	19.3	1
O=C(CN1CCN(CC(=O)Nc2ccccc2Cl)CC1)Nc1ccc2c(c1)OCCO2	-1.1	1.4	8.8	0.8	15.3	2*
CCC1(COC(=O)Nc2cccc(Cl)c2)COC1	1.5	1	0.0	0.9	13.2	1
O=C1NN(c2ccccc2)C(=O)/C1=C\c1ccc(-c2cc([N+](=O)[O-])ccc2O)o1	0.9	0.9	14.9	0.2	79.8*	0.9
O=C(NC(=S)Nc1nc(-c2ccc(Br)cc2)cs1)c1cccnc1	-4.9	1.5	0.2	0.9	11.8	2.5*
COc1ccc(/C=N\NC(=O)c2cc(O)c(O)c(O)c2)cc1CN1CCN(c2ccc(F)cc2)CC1	0.6	0.4	-20.0	0.4	63.1*	0.5
O=C(Cn1nc(C(F)F)cc1C(F)F)NNC(=S)Nc1ccc(F)cc1	-1.7	1	1.4	0.9	5.8	1
Cc1cc(O)c(Oc2cc(C)cc(O)c2O)c(O)c1	-0.2	0.2	38.7	0.3	71.3*	0.5
COc1ccc(-c2csc(NC(=S)NC(=O)c3cccs3)n2)cc1OC	-2.0	0.8	-27.8	0.4	59.2*	0.9
CC(=O)NC(c1ccco1)c1ccc2cccnc2c1O (stereo unspecified)	-0.6	0.8	42.0	0.5	52.7*	0.7

From PubChem
